Measured values published in ChEMBL document CHEMBL1148220, “Antineoplastic agents. 529. Isolation and structure of nootkastatins 1 and 2 from the Alaskan yellow cedar Chamaecyparis nootkatensis” (2004).
Values after ≈ are worked out from the molar mass of the structure shown. Active and inactive are the calls of the source. No cut-off for these calls is given here.

Experiments:
Staphylococcus aureus [1] = assay: Antimicrobial activity against Staphylococcus aureus ATCC 29213 after 24 hrs by broth microdilution assay; assay type: functional; settings: ATCC 29213, 24 h
Summary of the method: (§1)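 Bacterial MICs were determined by NCCLS broth microdilution. Compounds were dissolved in a small volume of sterile DMSO and diluted in the appropriate medium just before testing. MIC was the lowest concentration giving no visible growth (optically clear). Assays were repeated on separate days.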

KM-20L2 = assay: Cytotoxicity against human KM20L2 cells after 48 hrs by SRB assay; assay type: functional; settings: KM-20L2, 48 h
SF-268 = assay: Cytotoxicity against human SF268 cells after 48 hrs by SRB assay; assay type: functional; settings: SF-268, 48 h
Enterococcus faecalis [2] = assay: Antimicrobial activity against Enterococcus faecalis ATCC 29212 after 24 hrs by broth microdilution assay; assay type: functional; settings: ATCC 29212, 24 h; summary of the method: as §1
Enterobacter cloacae [3] = assay: Antimicrobial activity against Enterobacter cloacae ATCC 13047 at 64 ug/mL after 24 hrs by broth microdilution assay; assay type: functional, organism-based
BXPC-3 = assay: Cytotoxicity against human BxPC3 cells after 48 hrs by SRB assay; assay type: functional; settings: BXPC-3, 48 h
MCF7 = assay: Cytotoxicity against human MCF7 cells after 48 hrs by SRB assay; assay type: functional; settings: MCF7, 48 h
Neisseria gonorrhoeae [4] = assay: Antimicrobial activity against Neisseria gonorrhoeae ATCC 49226 at 64 ug/mL after 24 hrs by broth microdilution assay; assay type: functional; settings: ATCC 49226, 24 h
P388 = assay: Cytotoxicity against mouse P388 cells; assay type: functional; settings: read-out: ED50 (the source's name)
Micrococcus luteus [5] = assay: Antimicrobial activity against Micrococcus luteus Presque Isle 456 after 24 hrs by broth microdilution assay; assay type: functional; summary of the method: as §1
Escherichia coli [6] = assay: Antimicrobial activity against Escherichia coli ATCC 25922 at 64 ug/mL after 24 hrs by broth microdilution assay; assay type: functional, organism-based
[7] = system: Stenotrophomonas maltophilia; assay: Antimicrobial activity against Stenotrophomonas maltophilia ATCC 13637 at 64 ug/mL after 24 hrs by broth microdilution assay; assay type: functional, organism-based
NCI-H460 = assay: Cytotoxicity against human NCI-H460 cells after 48 hrs by SRB assay; assay type: functional; settings: NCI-H460, 48 h
Cryptococcus neoformans [8] = assay: Antimicrobial activity against Cryptococcus neoformans ATCC 90122 after 24 hrs by broth microdilution assay; assay type: functional; settings: ATCC 90112, 24 h, in the assay text read “ATCC 90112” for “ATCC 90122”
Summary of the method: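 Yeasts were tested by NCCLS broth microdilution. Compounds were dissolved in a small volume of sterile DMSO and diluted in the appropriate medium immediately before testing. MIC was the lowest concentration inhibiting all visible growth (optically clear). Assays were repeated on separate days.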

Streptococcus pneumoniae [9] = assay: Antimicrobial activity against Streptococcus pneumoniae ATCC 6303 after 24 hrs by broth microdilution assay; assay type: functional; settings: ATCC 6303, 24 h; summary of the method: as §1
Candida albicans [10] = assay: Antimicrobial activity against Candida albicans ATCC 90028 at 64 ug/mL after 48 hrs by broth microdilution assay; assay type: functional, organism-based
DU-145 = assay: Cytotoxicity against human DU145 cells after 48 hrs by SRB assay; assay type: functional; settings: DU-145, 48 h
Nakaseomyces glabratus = assay: Antimicrobial activity against Candida glabrata after 48 hrs by broth microdilution assay in presence of 25% human serum; assay type: functional
Summary of the method: (§2)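 For yeasts, NCCLS broth microdilution was run in medium supplemented with 25% heat-inactivated, filter-sterilized normal human serum. Compounds were reconstituted in sterile DMSO and diluted in medium just before the assay. MIC was the lowest concentration giving optically clear wells.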

Staphylococcus aureus [11] = assay: Antimicrobial activity against Staphylococcus aureus ATCC 29213 after 24 hrs by broth microdilution assay in presence of 25% human serum; assay type: functional; settings: ATCC 29213, 24 h
Summary of the method: (§3)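 Bacteria were tested by NCCLS broth microdilution in medium containing 25% heat-inactivated, filter-sterilized normal human serum. Compounds were dissolved in sterile DMSO and diluted in medium immediately before use. MIC was the lowest concentration with no visible growth (optically clear). Assays were repeated on separate days.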

Enterococcus faecium = assay: Antimicrobial activity against vancomycin-resistant Enterococcus faecium after 24 hrs by broth microdilution assay in presence of 25% human serum; assay type: functional
Summary of the method: as §3, with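 “Bacterial” for “Bacteria were tested by”, “microdilution run” for “microdilution”, “with” for “containing”, “taken up” for “dissolved”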

Neisseria gonorrhoeae [12] = assay: Antimicrobial activity against Neisseria gonorrhoeae ATCC 49226 after 24 hrs by broth microdilution assay in presence of 25% human serum; assay type: functional; settings: ATCC 49226, 24 h; summary of the method: as §3
Staphylococcus aureus [13] = assay: Antimicrobial activity against methicillin-resistant Staphylococcus aureus after 24 hrs by broth microdilution assay in presence of 25% human serum; assay type: functional
Summary of the method: as §3, with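 “Bacterial” for “Bacteria were tested by”, “microdilution run” for “microdilution”, “with” for “containing”, “taken up” for “dissolved”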

[14] = system: Staphylococcus epidermidis; assay: Antimicrobial activity against Staphylococcus epidermidis ATCC 49461 after 24 hrs by broth microdilution assay in presence of 25% human serum; assay type: functional; settings: ATCC 49461, 24 h; summary of the method: as §3
Streptococcus pneumoniae [15] = assay: Antimicrobial activity against penicillin-resistant Streptococcus pneumoniae after 24 hrs by broth microdilution assay in presence of 25% human serum; assay type: functional
Summary of the method: as §3, with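 “Bacterial” for “Bacteria were tested by”, “microdilution run” for “microdilution”, “with” for “containing”, “taken up” for “dissolved”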

Cryptococcus neoformans [16] = assay: Antimicrobial activity against Cryptococcus neoformans ATCC 90122 after 24 hrs by broth microdilution assay in presence of 25% human serum; assay type: functional; settings: ATCC 90112, 24 h, in the assay text read “ATCC 90112” for “ATCC 90122”; summary of the method: as §2
Candida albicans [17] = assay: Antimicrobial activity against Candida albicans ATCC 90028 after 48 hrs by broth microdilution assay in presence of 25% human serum; assay type: functional; settings: ATCC 90028, 48 h; summary of the method: as §2
Micrococcus luteus [18] = assay: Antimicrobial activity against Micrococcus luteus Presque Isle 456 after 24 hrs by broth microdilution assay in presence of 25% human serum; assay type: functional; summary of the method: as §3
Enterococcus faecalis [19] = assay: Antimicrobial activity against Enterococcus faecalis ATCC 29212 after 24 hrs by broth microdilution assay in presence of 25% human serum; assay type: functional; settings: ATCC 29212, 24 h; summary of the method: as §3
Streptococcus pneumoniae [20] = assay: Antimicrobial activity against Streptococcus pneumoniae ATCC 6303 after 24 hrs by broth microdilution assay in presence of 25% human serum; assay type: functional; settings: ATCC 6303, 24 h; summary of the method: as §3
Escherichia coli [21] = assay: Antimicrobial activity against Escherichia coli ATCC 25922 after 24 hrs by broth microdilution assay in presence of 25% human serum; assay type: functional; settings: ATCC 25922, 24 h; summary of the method: as §3
Rhodococcus sp. = assay: Antimicrobial activity against Rhodococcus sp. after 24 hrs by broth microdilution assay in presence of 25% human serum; assay type: functional; settings: Rhodococcus sp. (in: high G+C Gram-positive bacteria); summary of the method: as §3
Streptococcus pyogenes = assay: Antimicrobial activity against penicillin-resistant Streptococcus pyogenes after 24 hrs by broth microdilution assay in presence of 25% human serum; assay type: functional
Summary of the method: as §3, with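 “Bacterial” for “Bacteria were tested by”, “microdilution run” for “microdilution”, “with” for “containing”, “taken up” for “dissolved”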

[22] = system: Stenotrophomonas maltophilia; assay: Antimicrobial activity against Stenotrophomonas maltophilia ATCC 13637 after 24 hrs by broth microdilution assay in presence of 25% human serum; assay type: functional; settings: ATCC 13637, 24 h; summary of the method: as §3
Cryptococcus neoformans [23] = assay: Antimicrobial activity against fluconazole-resistant Cryptococcus neoformans after 48 hrs by broth microdilution assay in presence of 25% human serum; assay type: functional
Enterobacter cloacae [24] = assay: Antimicrobial activity against Enterobacter cloacae ATCC 13047 after 24 hrs by broth microdilution assay in presence of 25% human serum; assay type: functional; settings: ATCC 13047, 24 h; summary of the method: as §3

Q: What does the source list for CC(C)c1c(O)ccc2c1C=C[C@H]1C(C)(C)CCC[C@]21C?
A: MIC (Staphylococcus aureus [1]): 16 µg/mL (≈ 56.3 µM); GI50 (KM-20L2): > 10 µg/mL; GI50 (SF-268): > 10 µg/mL; MIC (Enterococcus faecalis [2]): 16 µg/mL (≈ 56.3 µM); Activity (Enterobacter cloacae [3]): inactive; GI50 (BXPC-3): > 10 µg/mL; GI50 (MCF7): > 10 µg/mL; MIC (Neisseria gonorrhoeae [4]): 8 µg/mL (≈ 28.1 µM); EC50 (P388): 3.7 µg/mL (≈ 13 µM); MIC (Micrococcus luteus [5]): 4 µg/mL (≈ 14.1 µM); Activity (Escherichia coli [6]): inactive; Activity [7]: inactive; GI50 (NCI-H460): > 10 µg/mL; MIC (Cryptococcus neoformans [8]): 16 µg/mL (≈ 56.3 µM); MIC (Streptococcus pneumoniae [9]): 32 µg/mL (≈ 113 µM); Activity (Candida albicans [10]): inactive; GI50 (DU-145): > 10 µg/mL

Q: For CC(C)O[C@@H]1C[C@H]2C(C)(C)CCC[C@]2(C)c2ccc(O)c(C(C)C)c2O1 [NOOTKASTATIN 2], which MBC (Staphylococcus aureus [1]) is on record?
A: 8 µg/mL (≈ 22.2 µM)

Q: And the MIC (Staphylococcus aureus [1])?
A: 4 µg/mL (≈ 11.1 µM)

Q: What about the GI50 (KM-20L2) of the same compound?
A: 2.4 µg/mL (≈ 6.66 µM)

Q: What about the GI50 (SF-268) of the same compound?
A: 2 µg/mL (≈ 5.55 µM)

Q: What about the MIC (Nakaseomyces glabratus) of the same compound?
A: > 64 µg/mL

Q: And the MIC (Staphylococcus aureus [11])?
A: > 64 µg/mL

Q: And the MIC (Enterococcus faecium)?
A: > 64 µg/mL

Q: What about the MIC (Neisseria gonorrhoeae [12]) of the same compound?
A: > 64 µg/mL

Q: What about the MIC (Staphylococcus aureus [13]) of the same compound?
A: > 64 µg/mL

Q: What about the MIC [14] of the same compound?
A: > 64 µg/mL

Q: And the MIC (Streptococcus pneumoniae [15])?
A: > 64 µg/mL

Q: And the MIC (Cryptococcus neoformans [16])?
A: > 64 µg/mL

Q: And the MBC (Enterococcus faecalis [2])?
A: 32 µg/mL (≈ 88.8 µM)

Q: And the MIC (Enterococcus faecalis [2])?
A: 2 µg/mL (≈ 5.55 µM)

Q: What about the Activity (Enterobacter cloacae [3]) of the same compound?
A: inactive

Q: And the MIC (Candida albicans [17])?
A: > 64 µg/mL

Q: And the GI50 (BXPC-3)?
A: 1.8 µg/mL (≈ 4.99 µM)

Q: What about the MIC (Micrococcus luteus [18]) of the same compound?
A: > 64 µg/mL

Q: What about the GI50 (MCF7) of the same compound?
A: 2.3 µg/mL (≈ 6.38 µM)

Q: And the MBC (Neisseria gonorrhoeae [4])?
A: 2 µg/mL (≈ 5.55 µM)

Q: What about the MIC (Neisseria gonorrhoeae [4]) of the same compound?
A: 2 µg/mL (≈ 5.55 µM)

Q: What about the EC50 (P388) of the same compound?
A: 5.8 µg/mL (≈ 16.1 µM)

Q: What about the MIC (Enterococcus faecalis [19]) of the same compound?
A: > 64 µg/mL

Q: And the MIC (Streptococcus pneumoniae [20])?
A: > 64 µg/mL

Q: And the MBC (Micrococcus luteus [5])?
A: 16 µg/mL (≈ 44.4 µM)

Q: What about the MIC (Micrococcus luteus [5]) of the same compound?
A: 1 µg/mL (≈ 2.77 µM)

Q: What about the MIC (Escherichia coli [21]) of the same compound?
A: > 64 µg/mL

Q: And the MIC (Rhodococcus sp.)?
A: > 64 µg/mL

Q: What about the MIC (Streptococcus pyogenes) of the same compound?
A: > 64 µg/mL

Q: And the Activity (Escherichia coli [6])?
A: inactive

Q: And the MIC [22]?
A: > 64 µg/mL

Q: What about the Activity [7] of the same compound?
A: inactive

Q: What about the GI50 (NCI-H460) of the same compound?
A: 2 µg/mL (≈ 5.55 µM)

Q: And the MIC (Cryptococcus neoformans [8])?
A: 64 µg/mL (≈ 178 µM)

Q: What about the MBC (Streptococcus pneumoniae [9]) of the same compound?
A: 64 µg/mL (≈ 178 µM)

Q: What about the MIC (Streptococcus pneumoniae [9]) of the same compound?
A: 64 µg/mL (≈ 178 µM)

Q: What about the MIC (Cryptococcus neoformans [23]) of the same compound?
A: > 64 µg/mL

Q: What about the Activity (Candida albicans [10]) of the same compound?
A: inactive

Q: And the MIC (Enterobacter cloacae [24])?
A: > 64 µg/mL

Q: What about the GI50 (DU-145) of the same compound?
A: 2.2 µg/mL (≈ 6.1 µM)
